Results on 27 molecules are retold here after ChEMBL document CHEMBL1154234, “Cytotoxic constituents of Soymida febrifuga from Myanmar” (J Nat Prod, 2009).

The pIC50 is −log10 of the IC50, conventionally taken in molar units. The low end stands for a large IC50, the high end for a small IC50.

pIC50: −log10 of the molar value.

What all share (format): functional, cell-based
For one assay, the system named is HeLa. The assay can be described thus: Cytotoxicity against human HeLa cells after 72 hrs by MTT assay. The method, boiled down:
(§1)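 Cells grown in MEMR with 10% FBS, 0.1% NaHCO3 and 1% antibiotic antimycotic; seeded 2 × 10^3/well and left 24 h at 37 °C, 5% CO2 to attach. Graded concentrations then added in medium for 72 h; MTT (0.5 mg/mL) for 2 h, formazan taken up in DMSO, absorbance at 550 nm. IC50 from means of three wells.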

The next assay deals with HT-1080. As to the kind of experiment: Cytotoxicity against human HT1080 cells after 72 hrs by MTT assay. Conditions: HT-1080, 72 h. An outline of the steps:
as §1
(In general: Tetrazolium dyes change colour on reduction, which living cells bring about.)

A further assay relates to A549. The assay can be described thus: Cytotoxicity against human A549 cells after 72 hrs by MTT assay. Particulars: A549, 72 h. An outline of the steps: as §1
Assay [1] in a line: Cytotoxicity against mouse B16-BL6 cells after 72 hrs by MTT assay. Conditions: B16-BL6, 72 h. The method, boiled down:
as §1

Another assay relates to PANC-1. The assay can be described thus: Cytotoxicity against human PANC1 cells in nutrient-deprived condition after 24 hrs by WST8 assay. An outline of the steps:
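PANC-1 seeded 2 × 10^4/well in DMEM, 24 h at 37 °C, 5% CO2; washed with PBS and switched to nutrient-deprived medium (or DMEM) with serial dilutions for 24 h. After PBS wash, DMEM with 10% WST-8 added for 3 h, absorbance at 450 nm. Viability vs blank and untreated control from three wells; PC50 reported.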

Assay [2] can be described thus: Cytotoxicity against mouse Colon 26-L5 cells after 72 hrs by MTT assay. An outline of the steps: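 Murine colon 26-L5 cells kept in RPMI 1640 with 10% FBS, 0.1% NaHCO3, 1% antibiotic antimycotic. Plated at 2 × 10^3/well, 24 h attachment at 37 °C, 5% CO2, then varying concentrations for 72 h. Read-out: MTT (0.5 mg/mL) 2 h, DMSO extraction, 550 nm; IC50 from means of three wells.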

As to `Cc1c(O)ccc2c1O[C@@H](c1ccc(O)cc1)CC2`, the pIC50 is 4.05 in the assay with HeLa; 4.62 in the assay on HT-1080; 4.40 in the assay on A549; 4.00 in assay [1]; 4.40 in assay [2]. The same molecule registered a PC50 with PANC-1 of 85.8 µM.

On to `COc1ccc(C(=O)CCc2c(OC)cc(O)cc2OC)cc1`, for which the pIC50 with HeLa was less than 4.00; in the assay on HT-1080, less than 4.00; with A549 it was less than 4.00; in assay [1], 4.15; in assay [2] it was 4.17. For the same molecule, in the assay on PANC-1, the PC50 was found to be 85.7 µM.

For the molecule `COc1cc(O)cc2c1OC[C@H](Cc1ccc(O)cc1)C2`, the pIC50 in the assay on HeLa was 4.18; in the assay with HT-1080, 4.15; in the assay with A549 it was less than 4.00; in assay [1], less than 4.00; in assay [2] it was 4.31. This molecule came in with a PC50 in the assay with PANC-1 greater than 100 µM.

As for `COc1cc2c(cc1O)C[C@@H](Cc1ccc(O)cc1)CO2`, the pIC50 in the assay on HeLa was 4.42; in the assay with HT-1080, 4.76; with A549, 4.72; in assay [1], 4.12; in assay [2], 4.65. Moreover, the PC50 in the assay with PANC-1 stood at 63 µM.

Regarding `COc1ccc(C[C@@H]2COc3cc(O)cc(O)c3C2=O)cc1`, the pIC50 was less than 4.00 in the assay with HeLa; less than 4.00 with HT-1080; less than 4.00 in the assay on A549; 4.19 in assay [1]; 4.51 in assay [2]. This molecule also gave a PC50 in the assay with PANC-1 (Homo sapiens, PANC-1, 24 h) greater than 100 µM.

As for `COc1cc2cc(Cc3ccc(O)cc3)c(=O)oc2cc1O`, the pIC50 is 4.16 in the assay on HeLa; 4.39 with HT-1080; 4.06 with A549; less than 4.00 in assay [1]; 4.21 in assay [2]. The PC50 with PANC-1 came out at 86.7 µM.

Turning to `Oc1ccc(C[C@H]2COc3cc(O)ccc3C2)cc1`, the pIC50 in the assay on HeLa is less than 4.00; in the assay with HT-1080 it was 4.10; in the assay with A549, less than 4.00; in assay [1], less than 4.00; in assay [2] it was 4.35. Moreover, the PC50 in the assay on PANC-1 was determined as 79 µM.

Consider `COc1c(O)cc2c(c1O)C(=O)[C@H](Cc1ccc(O)cc1)CO2`, for which the pIC50 in the assay with HeLa is less than 4.00; with HT-1080, 4.02; in the assay with A549, less than 4.00; in assay [1], less than 4.00; in assay [2], 4.05. The same molecule came in with a PC50 in the assay on PANC-1 greater than 100 µM.

As for `O=C1c2c(O)cc(O)cc2OC[C@H]1Cc1ccc(O)cc1`, the pIC50 is less than 4.00 in the assay with HeLa; less than 4.00 in the assay with HT-1080; less than 4.00 in the assay with A549; less than 4.00 in assay [1]; 4.24 in assay [2]. In the assay on PANC-1, this molecule displayed a PC50 greater than 100 µM.

For the molecule `O=C1c2ccc(O)cc2OC[C@H]1Cc1ccc(O)cc1`, the pIC50 in the assay on HeLa is less than 4.00; in the assay with HT-1080, less than 4.00; in the assay with A549 it was less than 4.00; in assay [1], 4.00; in assay [2], 4.16. In the assay on PANC-1, this molecule returned a PC50 greater than 100 µM.

For `COc1cc(O)c(C)c2c1CC[C@H](c1ccc(O)cc1)O2`, the pIC50 in the assay on HeLa was 4.13; with HT-1080, 4.43; in the assay with A549, 4.45; in assay [1], 4.05; in assay [2], 4.23. In the assay with PANC-1, this molecule returned a PC50 of 70.1 µM.

As for `COc1ccc2c(c1)O[C@H](c1ccc(O)cc1)CC2`, the pIC50 is less than 4.00 with HeLa; less than 4.00 in the assay on HT-1080; less than 4.00 in the assay with A549; 4.39 in assay [1]; 4.28 in assay [2]. The PC50 with PANC-1 was determined as 74 µM.

As to `COc1ccc(CCC(=O)c2ccc(O)cc2)c(O)c1`, the pIC50 in the assay on HeLa is 4.34; with HT-1080, less than 4.00; with A549, 4.92; in assay [1], 4.24; in assay [2] it was 4.09. In addition, the PC50 in the assay on PANC-1 was greater than 100 µM.

As for `O=C(/C=C/c1ccccc1O)c1ccc(O)cc1O`, the negative logarithm of the IC50 (pIC50) is 4.05 in the assay on HeLa; 4.39 in the assay on HT-1080; 4.05 in the assay on A549; less than 4.00 in assay [1]; 4.54 in assay [2]. This molecule gave a PC50 with PANC-1 greater than 100 µM.

As to `O=C(CCc1ccc(O)cc1O)c1ccc(O)cc1`, the pIC50 (in the assay with HeLa; with HT-1080; in the assay with A549; in assay [1]; in assay [2]) was less than 4.00 each time. Also, the PC50 in the assay with PANC-1 is greater than 100 µM.

`COc1cc(O)ccc1C(=O)/C=C/c1ccc(O)cc1`: the pIC50 in the assay on HeLa is 4.48; in the assay on HT-1080 it was 4.57; with A549, 4.18; in assay [1], 4.30; in assay [2] it was 4.85. In addition, in the assay on PANC-1, the PC50 was greater than 100 µM.

On to `COc1ccc(CCC(=O)c2ccc(O)cc2)c(OC)c1`, for which the pIC50 in the assay on HeLa was less than 4.00; with HT-1080 it was less than 4.00; in the assay with A549, 4.05; in assay [1] it was 4.26; in assay [2], 4.49. This molecule showed a PC50 with PANC-1 of 83.2 µM.

With `COc1cc(O)cc(OC)c1CCC(=O)c1ccc(O)cc1`, the pIC50 with HeLa was 4.31; with HT-1080, 4.17; in the assay with A549 it was 4.37; in assay [1], 4.07; in assay [2], 4.40. The PC50 in the assay on PANC-1 was found to be 69.7 µM.

Regarding `COc1cc(O)cc(/C=C/c2ccc(O)cc2)c1`, the pIC50 with HeLa is 4.32; with HT-1080, 4.05; in the assay with A549, 4.04; in assay [1], less than 4.00; in assay [2], 4.45. In addition, the PC50 in the assay on PANC-1 is 71.4 µM.

Take `O=C(/C=C/c1ccccc1)c1ccc(O)cc1O` [2',4'-DIHYDROXYCHALCONE]: the pIC50 with HeLa is 4.61; with HT-1080, 4.77; in the assay on A549, 4.63; in assay [1], less than 4.00; in assay [2] it was 5.33. Further, the PC50 in the assay with PANC-1 amounted to 19 µM.

Regarding `COc1cccc2c1C(=O)c1c(O)c3c(c(O)c1C2=O)C[C@@](O)(C(=O)CO)C[C@@H]3O[C@H]1C[C@H](N)[C@H](O)[C@H](C)O1` [DOXORUBICIN], the pIC50 with HT-1080 was 6.39; in the assay with A549 it was 6.08; in assay [1], 5.51; in assay [2], 5.51.

As to `O=c1[nH]cc(F)c(=O)[nH]1` [FLUOROURACIL], the pIC50 was 6.36 with HeLa; 5.07 in the assay with HT-1080; 5.23 in the assay on A549; 5.13 in assay [1]; 6.39 in assay [2].

With `COc1cc(C(O)C(O)CO)ccc1O` (centres undefined) [GUAIACYL GLYCEROL], the pIC50 with HeLa is less than 4.00; in the assay with HT-1080, less than 4.00; with A549, less than 4.00; in assay [1] it was less than 4.00; in assay [2], 4.01. This molecule had a PC50 in the assay with PANC-1 greater than 100 µM.

Turning to `O=C(O)c1ccc(O)cc1` [PARABEN], the pIC50 in the assay with HeLa was 4.44; in the assay on HT-1080, less than 4.00; in the assay on A549, less than 4.00; in assay [1] it was 4.20; in assay [2], 4.48. Besides, the PC50 in the assay on PANC-1 is greater than 100 µM.

`O=C1C[C@@H](c2ccccc2)Oc2cc(O)cc(O)c21` [PINOCEMBRIN]: the pIC50 with HeLa was less than 4.00; in the assay with HT-1080 it was 4.14; in the assay with A549 it was less than 4.00; in assay [1] it was less than 4.00; in assay [2], 4.15. Further, in the assay on PANC-1, the PC50 is 72.9 µM.

Take `COc1cc(/C=C/c2ccc(O)cc2)cc(OC)c1` [PTEROSTILBENE]: the negative-log IC50 (pIC50) was 5.03 with HeLa; 4.03 in the assay with HT-1080; 4.14 with A549; 4.80 in assay [1]; 5.53 in assay [2]. Also, the PC50 in the assay with PANC-1 stood at 44.4 µM.

For the molecule `Oc1ccc([C@H]2CCc3ccc(O)cc3O2)cc1` [TUPICHINOL C], the pIC50 in the assay on HeLa is 4.03; in the assay on HT-1080, 4.30; in the assay with A549 it was 4.03; in assay [1], less than 4.00; in assay [2] it was 4.36. Further, in the assay with PANC-1, the PC50 is greater than 100 µM.
